Measurements from ChEMBL document CHEMBL2390908, “Mapping the Vif-A3G interaction using peptide arrays: a basis for anti-HIV lead peptides” (Bioorg Med Chem, 2013).
Activity calls are given as the source filed them. The rule behind the calls is not given here.

Legend:
[1] = system: Human immunodeficiency virus 1; assay: Binding affinity to N-terminal His6-tagged HIV1 HXB2 Vif CTD (141 to 192 amino acids) expressed in Escherichia coli MC-1061 after overnight incubation by chemiluminescence assay
In short: (§1)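 Immobilized peptide arrays blocked 4 h in 3.5% milk in 50 mM Tris-HCl pH 8, 150 mM NaCl, 1% Tween 20, then probed overnight at 4 °C with purified His-tagged protein in that buffer (full-length Vif 2 μM final; Vif CTD 7 μM final). Detection used anti-Vif mAb, HRP goat anti-mouse and chemiluminescence. Two experiments, duplicate arrays per slide.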

[2] = system: Human immunodeficiency virus 1; assay: Binding affinity to full length N-terminal His6-tagged HIV1 HXB2 Vif expressed in Escherichia coli MC-1061 after overnight incubation by chemiluminescence assay; in short: as §1
H9 = assay: Cytotoxicity against human H9 cells at 50 to 100 uM after 2 hrs; assay type: cell-based; details: h9, 2 h
[3] = system: Human immunodeficiency virus 1; assay: Antiviral activity against HIV1 infected in human H9 cells assessed as inhibition of viral propagation at 50 to 100 uM incubated for 2 hrs prior to infection measured on day 7 to 9 by MAGI assay; assay type: functional, organism-based
In short: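 H9 cells, which express endogenous A3G, pretreated 2 h with peptides at 50 and 100 μM, then infected with wt HIV-1 HXBII at MOI 0.05. Media collected on days 5, 7 and 9 post-infection, and released-virus infectivity titered by MAGI assay.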

293T = assay: Binding affinity to HIV1 Vif expressed in human 293T cells assessed as inhibition of A3G degradation at 100 uM after 24 hrs by Western blot analysis; assay type: cell-based; details: Human immunodeficiency virus 1
In short: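 293T cells co-transfected by calcium phosphate with Myc/His6-tagged A3G and HVif vectors (empty pcDNA3.1 in place of Vif as control). Medium replaced 8 h post-transfection, peptides added at 100 μM for a further 24 h. Lysates immunoblotted with anti-Myc (A3G) and anti-Vif antibodies. A3G bands quantified densitometrically, with A3G intensity in the no-Vif control set to 100%.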

| Activity [1] | Activity [2] | Substance | Activity (H9) | inhibition [3] | inhibition (293T) |
| --- | --- | --- | --- | --- | --- |
| inactive | Active | H-AGAKISIMTYSEFKH-OH | – | – | – |
| Active | Active | H-DGPRATMKIMNYDEF-OH | – | – | – |
| inactive | Active | H-HQGCPFQPWDGLDEH-OH | – | – | – |
| Active | Active | H-MRFFHWFSKWRKLHR-OH | – | – | – |
| Active | Active | H-NTVWLCYEVKTKGPS-OH | – | – | – |
| Active | Active | H-QEMAKFISKNKHVSL-OH | – | – | – |
| Active | Active | H-TFLAEDPKVTLTIFV-OH | – | – | – |
| Active | Active | H-YSQRELFEPWNNLPK-OH | – | – | – |

| Substance | Activity [1] | Activity [2] | Activity (H9) | inhibition [3] | inhibition (293T) |
| --- | --- | --- | --- | --- | --- |
| H-LDVIPFWKLDLDQDY-OH | Active | Active | Non-toxic | inactive | Active |
| H-WVRGRHETYLCYEVE-OH | Active | Active | Non-toxic | Active | Active |
